Reference: PMC6279569 (Clinical cancer research : an official journal of the …, 2018)

Experiments:
[1] = tested on: non-malignant cells (PBMC, 7SM0032, MCF10A, mammary epithelial cells, small airway epithelial cells); test: Cell growth, CellTitor-Glo assay, non-malignant cells; assay type: cell-based; details: human PBMCs, 7SM0032 cells
glioblastoma stem cells = test: Cell growth of glioblastoma stem cells; assay type: cell-based, human; details: 1 µM, 72 hours; PBT003, PBT707, PBT017
Outline: (§1)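 Cells derived from WHO grade IV glioblastoma or primary brain tissue, grown as neurospheres in DMEM/F12 with 20 ng/ml EGF, 20 ng/ml FGF, 5 µg/ml heparin, B27 and 2 mM L-glutamine. Seeded at 5 × 10³/ml or 3 × 10⁴/ml. Given DMSO or 1 µM compound for 72 h. Growth read by CellTiter-Glo luminescence relative to DMSO control, ± S.D.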

normal neural stem cells = test: Cell growth of normal neural stem cells; assay type: cell-based; details: 1 µM, 72 hours; NSC005-007
Outline: as §1

human TRβ = biological target: T1, human TRβ (Homo sapiens, UniProt P10828); test: Human thyroid hormone receptor beta; assay type: cell-based; details: various concentrations, 24 h
T1 sequence (P10828 1-461): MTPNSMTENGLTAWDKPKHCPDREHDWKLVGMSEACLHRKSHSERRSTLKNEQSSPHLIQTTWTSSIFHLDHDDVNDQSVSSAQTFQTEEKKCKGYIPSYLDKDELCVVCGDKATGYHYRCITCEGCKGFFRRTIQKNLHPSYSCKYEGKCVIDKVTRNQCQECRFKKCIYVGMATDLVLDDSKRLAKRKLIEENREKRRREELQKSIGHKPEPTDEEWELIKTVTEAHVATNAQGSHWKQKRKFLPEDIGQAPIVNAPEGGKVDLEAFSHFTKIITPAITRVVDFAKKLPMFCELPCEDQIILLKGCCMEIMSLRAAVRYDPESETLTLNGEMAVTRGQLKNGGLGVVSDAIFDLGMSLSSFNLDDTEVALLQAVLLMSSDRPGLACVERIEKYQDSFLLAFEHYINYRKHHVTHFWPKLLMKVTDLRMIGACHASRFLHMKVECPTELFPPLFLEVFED
Outline: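 Commercial reporter cells constitutively expressing human TRβ, with luciferase driven by a TRβ-responsive promoter. Treated for 24 h with various concentrations of T3 (reference agonist) or test compound. TRβ activity read as luciferase relative luminescence units on a plate reader.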

Recombinant human PCNA = Recombinant human PCNA (Homo sapiens, UniProt P12004); test: Saturation Transfer Difference; assay type: binding; details: T3 50 µM, AOH1160 expected 16 µM, 1 µM PCNA
Chain of Recombinant human PCNA (P12004 whole entry): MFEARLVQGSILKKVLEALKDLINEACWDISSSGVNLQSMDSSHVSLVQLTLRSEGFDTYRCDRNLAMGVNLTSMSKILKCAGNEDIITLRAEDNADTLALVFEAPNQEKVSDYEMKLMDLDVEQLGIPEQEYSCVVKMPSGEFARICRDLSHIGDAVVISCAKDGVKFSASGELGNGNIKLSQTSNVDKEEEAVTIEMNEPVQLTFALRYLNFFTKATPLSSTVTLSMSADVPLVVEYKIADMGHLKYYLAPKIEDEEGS
Outline: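 Recombinant human PCNA (1 µM) in 15 mM D₂O phosphate buffer, pH 7.2, with 10 µM deuterated DTT and 2% D₆-DMSO. T3 (50 µM) was run with and without test compound; 4 µM DSS served as internal reference for ligand concentration. Spectra were taken at 25 °C, 700 MHz, cryoprobe. Saturation was at 0.9 ppm and reference at −30 ppm, acquired interleaved. STD = (I_Ref − I_STD)/I_Ref.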

[2] = tested on: SK-N-BE(2)c, H82 and H526 cells; test: DNA combing analysis of replication fork extension; assay type: cell-based, human; details: 0.2 µM, 20 minutes, vs untreated control
Outline: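 Synchronized S-phase cells (DMEM, 10% FBS) pulsed with CldU for 10 min, washed, then IdU for 20 min with or without 0.2 µM compound. Cells lysed on slides and DNA fibres spread. Fibres immunostained for CldU (green) and IdU (red). Segment lengths from more than 30 fibres averaged ± SD. IdU lengths compared with the untreated control by Student's t-test.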

SK-N-DZ and H524 cells = test: Cell cycle analysis by PI flow cytometry, cancer cells; assay type: cell-based, human
7SM0032 and SAEC cells = test: Cell cycle analysis by PI flow cytometry, non-malignant cells; assay type: cell-based, human; details: 500 nM AOH1160
Outline: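 7SM0032 cells (hEPM-1 medium) and SAEC (SAGM medium), 37°C, 5% CO2. Seeded at 1×10⁵/ml and attached overnight. Exposed to 500 nM test compound for the indicated time (methods: 6 or 24 h). Fixed in 60% ethanol, stained with propidium iodide, and analysed by flow cytometry. Cell-cycle populations, including sub-G1, were modelled from PI intensity.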

[3] = tested on: γH2A.X, caspase-3 and caspase-9 in cancer cells; test: Western blot, cancer cells; assay type: cell-based, human
Outline: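 Conditions: SK-N-DZ cells with 3 µM AOH39 for 0, 6 or 24 h; cancer cells with 500 nM AOH1160 for the indicated times. Cells were lysed in Laemmli buffer, sonicated, run on 4–12% SDS-PAGE and blotted to nitrocellulose. After 5% milk block, blots were probed for γH2A.X, total H2A.X, cleaved and full-length caspase-3, and cleaved caspase-9. Detection used peroxidase secondaries and ECL.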

γH2A.X in 7SM0032 cells = test: Western blot, non-malignant cells; assay type: cell-based, human; details: 500 nM AOH1160
Outline: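 7SM0032 cells treated with 500 nM compound for the indicated times, then lysed directly in Laemmli buffer on the plate. Immunoblot membranes blocked in 5% nonfat milk and probed with anti-γH2A.X. Detection with peroxidase-conjugated secondary antibody and ECL.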

[4] = tested on: HR-mediated DSB repair in DR-GFP cells; test: Double stranded DNA break repair assay, DR-GFP; assay type: cell-based
Outline: (§2)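 U2OS-derived reporter lines carry stable GFP reporters: DR-GFP for HR and EJ5-GFP for end joining. Cells were grown in DMEM/10% FBS, seeded at 2.5×10⁴ cells/cm² and attached overnight. They were lipofected with an I-SceI expression plasmid; after 3 h, medium was replaced with fresh medium containing test compound at various concentrations (DMSO control). GFP-positive fraction was measured by flow cytometry 3 d post-transfection, relative to control.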

SK-N-DZ cells = test: TUNEL assay, cancer cells; assay type: cell-based, human; details: 500 nM AOH1160, 24 h
Outline: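 Cells were seeded at 1×10⁵/ml on chamber slides. Once attached, they were treated 24 h with 500 nM test compound, then fixed. Apoptosis was detected by TUNEL with a TMR red in situ cell death kit; red TMR fluorescence marks free DNA ends.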

7SM0032 cells = test: TUNEL assay, non-malignant cells; assay type: cell-based; details: 500 nM AOH1160, 24 h
Outline: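 7SM0032 cells (hEPM-1 medium, 37°C, 5% CO2) seeded at 1×10⁵/ml on chamber slides. Once attached, treated with 500 nM compound for 24 h. Fixed and labelled by TUNEL using a TMR-red in situ cell death kit. Red fluorescence at free DNA ends scored as apoptotic cells.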

SK-N-DZ NB cells = test: Clonogenic assay with cisplatin, SK-N-DZ; assay type: cell-based, human; details: 500 nM AOH1160, 18 h
Outline: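 300 SK-N-DZ cells per 60-mm dish, attached overnight, then treated 18 h with or without various cisplatin concentrations, with or without 500 nM test compound. After two washes, cells were grown 3 weeks in fresh medium changed every 3 d. Colonies were stained with 0.5% crystal violet and counted. Combination index used the Bliss independence model: CI = (E_A+E_B−E_A*E_B)/E_AB.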

carboxyl esterase, ES-1 = biological target: T2, carboxyl esterase, ES-1 (Mus musculus, UniProt P23953); test: Stability in plasma, rodent; assay type: in vitro ADME
T2 sequence (P23953 19-554): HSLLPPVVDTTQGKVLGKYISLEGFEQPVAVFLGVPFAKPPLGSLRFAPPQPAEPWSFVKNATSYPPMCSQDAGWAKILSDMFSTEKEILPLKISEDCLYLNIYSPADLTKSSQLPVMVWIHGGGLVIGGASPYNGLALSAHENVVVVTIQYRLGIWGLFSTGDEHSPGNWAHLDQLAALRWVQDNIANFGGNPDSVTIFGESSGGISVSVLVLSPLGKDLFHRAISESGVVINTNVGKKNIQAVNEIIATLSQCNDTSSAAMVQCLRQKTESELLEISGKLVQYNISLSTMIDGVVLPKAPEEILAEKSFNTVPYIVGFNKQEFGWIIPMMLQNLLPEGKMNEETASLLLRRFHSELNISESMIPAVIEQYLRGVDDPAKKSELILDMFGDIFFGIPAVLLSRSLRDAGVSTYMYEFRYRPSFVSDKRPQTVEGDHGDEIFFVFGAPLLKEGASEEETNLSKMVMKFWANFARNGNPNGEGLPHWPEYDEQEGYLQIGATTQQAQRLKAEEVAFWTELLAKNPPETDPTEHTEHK
Outline: (§3)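 Test compound was incubated in plasma at 37 °C, with aliquots removed at various times. Remaining parent was quantified by LC-MS/MS (UPLC gradient, positive-ion electrospray) and expressed as percent of input concentration.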

[5] = Stability in plasma, canine; assay type: in vitro ADME; details: 37°C
Outline: as §3

[6] = Stability in plasma, monkey; assay type: in vitro ADME; details: 37°C
Outline: as §3

[7] = Stability in plasma, human; assay type: in vitro ADME; details: 37°C
Outline: as §3

[8] = Stability in plasma, Es1e/SCID mice; assay type: in vitro ADME; details: Es1^e/SCID mouse plasma, 37°C
Outline: as §3

Pharmacokinetic = assay type: in vivo, ES1^e/SCID mice
Outline: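 Test compound was dissolved at 60 °C under nitrogen in vehicle (Kolliphor HS 15, Poloxamer 407, BHA, BHT, propyl gallate). It was diluted to 4 mg/mL in 1:1 water:vehicle just before dosing and given orally at 40 mg/kg to male and female ES1^e/SCID mice. Plasma was taken by cardiac puncture at 0–24 h (3 male + 3 female per time point). Levels were measured by LC-MS/MS (positive ESI, MRM); PK parameters were derived by non-compartmental analysis.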

[9] = mouse, in vivo
[10] = tested on: xenograft tumors of SK-N-BE(2)c, SK-N-AS, MDA-MB-468 and H82; test: In vivo xenograft tumor model; details: 40 mg/kg once daily by oral gavage
[11] = tested on: EJ-mediated DSB repair in EJ5-GFP cells; test: Double stranded DNA break repair assay, EJ5-GFP; assay type: cell-based; details: 4 µM AOH39
Outline: as §2

Compound: O=C(CNC(=O)c1cccc2ccccc12)Nc1ccccc1Oc1ccccc1 [AOH1160]
- concentration up to which not significantly toxic [1]: at least 5 µM
- growth of glioblastoma stem cells (glioblastoma stem cells): inhibited the growth of glioblastoma stem cells
- growth of normal neural stem cells (normal neural stem cells): without significantly affecting the growth of normal neural stem cells
- thyroid hormone activity in TR reporter assay (human TRβ): neither AOH1160 nor AOH39 showed any thyroid hormone activity
- effect on STD values of T3 (Recombinant human PCNA): caused reduction of STD values of T3
- length of IdU-incorporated DNA strands (replication fork extension) [2]: significantly shorter IdU-incorporated DNA strands
- apoptosis (sub-G1 population) (SK-N-DZ and H524 cells; 500 nM AOH1160): promotes apoptosis
- cell cycle effect (SK-N-DZ and H524 cells; neuroblastoma and small cell lung cancer cells, 500 nM AOH1160): causes cell cycle arrest
- cell cycle profiles of non-malignant cells (7SM0032 and SAEC cells): doesn’t significantly change the cell cycle profiles
- caspase activation ([3]; cancer cells, 500 nM AOH1160): activation of caspase-3 and caspase-9
- γH2A.X levels ([3]; cancer cells, 500 nM AOH1160): increases γH2A.X levels
- intracellular γH2A.X level in non-malignant cells (γH2A.X in 7SM0032 cells): Nor does it increase intracellular γH2A.X level
- HR-mediated DNA repair ([4]; various concentrations of AOH1160): blocks DNA repair in DR-GFP
- apoptosis by TUNEL (SK-N-DZ cells): increase in apoptosis
- apoptosis by TUNEL in non-malignant cells (7SM0032 cells): Nor does it increase intracellular γH2A.X level (Fig 4b) or induce apoptosis
- sensitivity to cisplatin, colony formation (SK-N-DZ NB cells): more sensitive to cisplatin treatment in the presence of AOH1160
- sensitivity to cleavage by ES-1 (carboxyl esterase, ES-1; amide hydrolysis): sensitive to cleavage by the carboxyl esterase, ES-1
- stability in plasma (carboxyl esterase, ES-1; rodent plasma, 37°C): not stable
- stability in plasma [5]: stable
- stability in plasma [6]: stable
- stability in plasma [7]: stable
- stability in plasma [8]: stable
- half-life in vivo (Pharmacokinetic; PO, 40 mg/kg): about 3.5 h
- oral availability (Pharmacokinetic; PO, 40 mg/kg): available to the animal through the oral dosing route
- peak concentration (CMAX) (Pharmacokinetic; PO, 40 mg/kg): well above the calculated IC50 of most cancer cell lines
- metabolites in animal plasma (Pharmacokinetic; mouse, in vivo): Metabolites derived from AOH1160 hydroxylation were observed
- toxicity in repeated dose study [9]: No significant toxicity was observed
- maximum concentration achievable under STD NMR condition (15 mM D2O phosphate buffer, 2% D6-DMSO, determined by 1D NMR spectra): approximately 14.5 µM
- permeability (not told): high permeability
- tumor burden ([10]; vs vehicle): significantly reduced tumor burden
- death or weight loss ([10]; data not shown): did not cause any death or significant weight loss

Compound: O=C(CNC(=O)c1cccc2ccccc12)Nc1ccccc1Cc1ccccc1 [AOH39]
- thyroid hormone activity in TR reporter assay (human TRβ): neither AOH1160 nor AOH39 showed any thyroid hormone activity
- cell cycle effect (SK-N-DZ and H524 cells; SK-N-DZ, 3 µM AOH39, 6 or 24 h): caused cell cycle arrest of cancer cells at the S and, to a larger degree, G2/M phases
- apoptosis (sub-G1 population) (SK-N-DZ and H524 cells; SK-N-DZ, 3 µM AOH39, 24 h): cancer cells start to die through apoptosis
- intracellular γH2A.X levels ([3]; SK-N-DZ, 3 µM AOH39): enhanced intracellular γH2A.X levels
- HR-mediated DNA repair ([4]; 4 µM AOH39): inhibited HR-mediated DNA repair
- EJ-mediated DNA repair [11]: without exerting any statistically significant effect on EJ
